Test results taken from ChEMBL document CHEMBL1125112, “Antitumor imidazotetrazines. 20. Preparation of the 8-acid derivative of mitozolomide and its utility in the preparation of active antitumor agents” (1990).

Tests used:
TLX-5 [1] = assay: (§1) In vivo antitumor activity against the TLX5 lymphoma cell line in mouse species CBA/CA after intraperitoneal administration (inoculum cells-2x10E5,sc) at the dose of 20 mg/kg; type: functional
Outline: (§2)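 CBA/CA mice were inoculated with 2 × 10^5 TLX5 lymphoma cells. Drug given intraperitoneally in 10% Me2SO in arachis oil, 5 mice per dose, and the experiment lasted 60 days. Survivors at 60 days were recorded. T/C % = mean death day of treated animals / mean death day of control animals.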

TLX-5 [2] = assay: In vivo antitumor activity against the TLX5 lymphoma cell line in mouse species CBA/CA after intraperitoneal administration (inoculum cells-2x10E5,sc) at the dose of 80 mg/kg; type: functional; outline: as §2
TLX-5 [3] = assay: In vivo antitumor activity against the TLX5 lymphoma cell line in mouse species CBA/CA after intraperitoneal administration (inoculum cells-2x10E5,sc) at the dose of 40 mg/kg on 5th day; type: functional
TLX-5 [4] = assay: (§3) In vivo antitumor activity against the TLX5 lymphoma cell line in mouse species CBA/CA after intraperitoneal administration (inoculum cells-2x10E5,sc) at the dose of 160 mg/kg; type: functional
Outline: (§4)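 CBA/CA mice were implanted sc with 2 × 10^5 TLX5 lymphoma cells. Compound was given ip on day 3 in 10% Me2SO in arachis oil, over 60 days, in groups of 5. T/C% = mean death day of treated/mean death day of controls. Survivors to day 60 were counted.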

TLX-5 [5] = assay: In vivo antitumor activity against the TLX5 lymphoma cell line in mouse species CBA/CA after intraperitoneal administration (inoculum cells-2x10E5,sc) at the dose of 20 mg/kg on 5th day; type: functional
TLX-5 [6] = assay: In vivo antitumor activity against the TLX5 lymphoma cell line in mouse species CBA/CA after intraperitoneal administration (inoculum cells-2x10E5,sc) at the dose of 320 mg/kg on 5th day; type: functional
TLX-5 [7] = assay: In vivo antitumor activity against the TLX5 lymphoma cell line in mouse species CBA/CA after intraperitoneal administration (inoculum cells-2x10E5,sc) at the dose of 80 mg/kg on 5th day; type: functional
TLX-5 [8] = assay: In vivo antitumor activity against the TLX5 lymphoma cell line in mouse species CBA/CA after intraperitoneal administration (inoculum cells-2x10E5,sc) at the dose of 40 mg/kg; type: functional; outline: as §2
TLX-5 [9] = assay: In vivo antitumor activity against the TLX5 lymphoma cell line in mouse species CBA/CA after intraperitoneal administration (inoculum cells-2x10E5,sc) at the dose of 10 mg/kg on 5th day; type: functional
TLX-5 [10] = assay: In vivo antitumor activity against the TLX5 lymphoma cell line in mouse species CBA/CA after intraperitoneal administration (inoculum cells-2x10E5,sc) at the dose of 5 mg/kg on 5th day; type: functional
L1210 [11] = assay: In vivo antitumor activity against the L1210 leukemia cell line in mouse species B6D2F1 after peroral administration (inoculum cells-10E5,ip) at the dose of 80 mg/kg on 10th day; type: functional; conditions: route oral
Outline: (§5)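 B6D2F1 mice were inoculated with 10^5 L1210 leukemia cells, ip or iv as the line states. Compound was given orally as a suspension in 1% (carboxymethyl)cellulose in water, dosed on day 1 or 3, over 28–39 days. T/C% = mean death day of treated/mean death day of controls. Survivors to the end were counted in groups of 7–8.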

TLX-5 [12] = assay: In vivo antitumor activity against the TLX5 lymphoma cell line in mouse species CBA/CA after intraperitoneal administration (inoculum cells-2x10E5,sc) at the dose of 320 mg/kg; type: functional; outline: as §2
TLX-5 [13] = assay: In vivo antitumor activity against the TLX5 lymphoma cell line in mouse species CBA/CA after intraperitoneal administration (inoculum cells-2x10E5,sc) at the dose of 160 mg/kg on 5th day; type: functional
TLX-5 [14] = assay: as §3; type: functional; outline: as §2; remark: listed apart in the source
TLX-5 [15] = assay: In vivo antitumor activity against the TLX5 lymphoma cell line in mouse species CBA/CA after intraperitoneal administration (inoculum cells-2x10E5,sc) at the dose of 320 mg/kg on 3rd day
L1210 [16] = assay: In vivo antitumor activity against the L1210 leukemia cell line in mouse species B6D2F1 after peroral administration (inoculum cells-10E5,iv) at the dose of 40 mg/kg; type: functional; conditions: route oral
L1210 [17] = assay: In vivo antitumor activity against the L1210 leukemia cell line in mouse species B6D2F1 after peroral administration (inoculum cells-10E5,iv) at the dose of 40 mg/kg on 7th day; type: functional; conditions: route oral; outline: as §5
L1210 [18] = assay: In vivo antitumor activity against the L1210 leukemia cell line in mouse species B6D2F1 after peroral administration (inoculum cells-10E5,iv) at the dose of 20 mg/kg on 7th day; type: functional; conditions: route oral; outline: as §5
L1210 [19] = assay: In vivo antitumor activity against the L1210 leukemia cell line in mouse species B6D2F1 after peroral administration (inoculum cells-10E5,iv) at the dose of 20 mg/kg; type: functional; conditions: route oral
L1210 [20] = assay: In vivo antitumor activity against the L1210 leukemia cell line in mouse species B6D2F1 after peroral administration (inoculum cells-10E5,iv) at the dose of 10 mg/kg; type: functional; conditions: route oral
L1210 [21] = assay: In vivo antitumor activity against the L1210 leukemia cell line in mouse species B6D2F1 after peroral administration (inoculum cells-10E5,iv) at the dose of 10 mg/kg on 7th day; type: functional; conditions: route oral
TLX-5 [22] = assay: In vivo antitumor activity against the TLX5 lymphoma cell line in mouse species CBA/CA after intraperitoneal administration (inoculum cells-2x10E5,sc) at the dose of 10 mg/kg; type: functional
L1210 [23] = assay: In vivo antitumor activity against the L1210 leukemia cell line in mouse species B6D2F1 after peroral administration (inoculum cells-10E5,iv) at the dose of 100 mg/kg; type: functional; conditions: route oral
L1210 [24] = assay: In vivo antitumor activity against the L1210 leukemia cell line in mouse species B6D2F1 after peroral administration (inoculum cells-10E5,iv) at the dose of 50 mg/kg on 7th day; type: functional; conditions: route oral; outline: as §5
L1210 [25] = assay: In vivo antitumor activity against the L1210 leukemia cell line in mouse species B6D2F1 after peroral administration (inoculum cells-10E5,iv) at the dose of 100 mg/kg on 7th day; type: functional; conditions: route oral; outline: as §5
L1210 [26] = assay: In vivo antitumor activity against the L1210 leukemia cell line in mouse species B6D2F1 after peroral administration (inoculum cells-10E5,iv) at the dose of 200 mg/kg on 10th day; type: functional; conditions: route oral; outline: as §5
L1210 [27] = assay: In vivo antitumor activity against the L1210 leukemia cell line in mouse species B6D2F1 after peroral administration (inoculum cells-10E5,iv) at the dose of 50 mg/kg; type: functional; conditions: route oral
L1210 [28] = assay: In vivo antitumor activity against the L1210 leukemia cell line in mouse species B6D2F1 after peroral administration (inoculum cells-10E5,iv) at the dose of 200 mg/kg; type: functional; conditions: route oral
L1210 [29] = assay: In vivo antitumor activity against the L1210 leukemia cell line in mouse species B6D2F1 after peroral administration (inoculum cells-10E5,ip) at the dose of 10 mg/kg on 10th day; type: functional; conditions: route oral; outline: as §5
L1210 [30] = assay: In vivo antitumor activity against the L1210 leukemia cell line in mouse species B6D2F1 after peroral administration (inoculum cells-10E5,iv) at the dose of 200 mg/kg on 7th day; type: functional; conditions: route oral; outline: as §5
TLX-5 [31] = assay: In vivo antitumor activity against the TLX5 lymphoma cell line in mouse species CBA/CA after intraperitoneal administration (inoculum cells-2x10E5,sc) at the dose of 640 mg/kg on 5th day; type: functional
TLX-5 [32] = assay: In vivo antitumor activity against the TLX5 lymphoma cell line in mouse species CBA/CA after intraperitoneal administration (inoculum cells-2x10E5,sc) at the dose of 640 mg/kg; type: functional; outline: as §2
TLX-5 [33] = assay: as §1; type: functional; outline: as §4; remark: listed apart in the source
L1210 [34] = assay: In vivo antitumor activity against the L1210 leukemia cell line in mouse species B6D2F1 after peroral administration (inoculum cells-10E5,iv) at the dose of 5 mg/kg on 7th day; type: functional; conditions: route oral

SMILES	T/C (TLX-5 [1])	T/C (TLX-5 [2])	Survivors (TLX-5 [3])	Survivors (TLX-5 [5])	Survivors (TLX-5 [6])	Survivors (TLX-5 [7])	T/C (TLX-5 [8])	Survivors (TLX-5 [13])	also measured
O=C(NC1CCCCC1)c1ncn2c(=O)n(CCCl)nnc12	109%	>277%	0	0	0	1	125%	–	Survivors (TLX-5 [4]): 0
CNC(=O)c1ncn2c(=O)n(CCCl)nnc12	>154%	–	–	–	–	0	–	–	Survivors (TLX-5 [9]): 0; Survivors (TLX-5 [10]): 0; Survivors (L1210 [11]): 0
CCSC(=O)c1ncn2c(=O)n(CCCl)nnc12	106%	108%	0	0	–	0	104%	0	T/C (TLX-5 [12]): 125%; T/C (TLX-5 [14]): 119%; Survivors (TLX-5 [15]): 0
O=C(NCCCl)c1ncn2c(=O)n(CCCl)nnc12	142%	–	3	0	–	0	>361%	–	T/C (L1210 [16]): 227%; Survivors (L1210 [17]): 0; Survivors (L1210 [18]): 0; Survivors (TLX-5 [9]): 0; T/C (L1210 [19]): 183%; T/C (L1210 [20]): 121%; Survivors (L1210 [21]): 0; T/C (TLX-5 [22]): 103%
CC(C)(C)NC(=O)c1ncn2c(=O)n(CCCl)nnc12	–	–	–	–	–	–	–	–	T/C (L1210 [23]): 149%; Survivors (L1210 [24]): 0; Survivors (L1210 [25]): 0; Survivors (L1210 [26]): 0; T/C (L1210 [27]): 132%; T/C (L1210 [28]): 307%
CN(C)C(=O)c1ncn2c(=O)n(CCCl)nnc12	–	–	–	0	–	–	–	0	Survivors (L1210 [29]): 0; Survivors (L1210 [11]): 0
O=C(N[N+](=O)[O-])c1ncn2c(=O)n(CCCl)nnc12	109%	118%	0	0	0	0	101%	2	T/C (TLX-5 [14]): >354%
O=C(NO)c1ncn2c(=O)n(CCCl)nnc12	–	–	–	–	–	–	–	–	T/C (L1210 [23]): 187%; Survivors (L1210 [30]): 0; Survivors (L1210 [25]): 0; T/C (L1210 [28]): 218%
O=C(NOCc1ccccc1)c1ncn2c(=O)n(CCCl)nnc12	–	–	–	–	–	–	–	–	T/C (L1210 [23]): 98%; Survivors (L1210 [30]): 0; Survivors (L1210 [24]): 0; Survivors (L1210 [25]): 0; T/C (L1210 [27]): 98%; T/C (L1210 [28]): 98%
[N-]=[N+]=NC(=O)c1ncn2c(=O)n(CCCl)nnc12	97%	106%	0	0	–	0	96%	0	Survivors (TLX-5 [9]): 0; T/C (TLX-5 [22]): 101%
COC(=O)c1ncn2c(=O)n(CCCl)nnc12	106%	110%	0	0	0	0	110%	0	T/C (TLX-5 [12]): 140%; T/C (TLX-5 [14]): 123%
CCOC(=O)CNC(=O)c1ncn2c(=O)n(CCCl)nnc12	–	96%	–	–	0	0	–	0	T/C (TLX-5 [12]): 114%; Survivors (TLX-5 [31]): 0; T/C (TLX-5 [32]): 139%; T/C (TLX-5 [14]): 105%
O=C(Nc1ccccc1)c1ncn2c(=O)n(CCCl)nnc12	–	–	0	0	0	0	–	0	–
NC(=O)c1ncn2c(=O)n(CCCl)nnc12 [MITOZOLOMIDE]	–	–	–	–	–	–	–	–	Survivors (TLX-5 [33]): 0; Survivors (L1210 [18]): 0; Survivors (TLX-5 [9]): 0; Survivors (L1210 [34]): 0; Survivors (TLX-5 [10]): 0; Survivors (L1210 [21]): 0
